In ChEMBL document CHEMBL3865824, “New (E)-1-alkyl-1H-benzo[d]imidazol-2-yl)methylene)indolin-2-ones: Synthesis, in vitro cytotoxicity evaluation and apoptosis inducing studies” (Eur J Med Chem, 2016):
Active and inactive are the calls of the source. The calls are words filed in the database; no cut-off is given here.

How the values were obtained:
[1] = Cell cycle arrest in human MDA-MB-231 cells assessed as accumulation at G2/M phase at 2 uM after 24 hrs by propidium iodide staining based FACS analysis (reference value: 26 %); type: functional
Method in brief: (§1)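 MDA-MB-231 at 1×10^6 cells/well treated with 1, 2 or 4 µM for 24 h, with a DMSO control. Cells harvested by trypsin, washed with PBS and fixed in 70% ethanol for 30 min at 4 °C. Stained 15 min at room temperature in the dark with PI buffer containing Triton X and DNase-free RNase A. Analysed by flow cytometry; G0/G1, S and G2/M fractions quantified.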

[2] = system: MDA-MB-231; experiment: Induction of apoptosis in human MDA-MB-231 cells assessed as reduction in viable cells at 1 to 4 uM after 24 hrs by phase contrast microscopic analysis; type: functional, cell-based
Method in brief: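 MDA-MB-231 cells were exposed for 24 h to 1, 2 and 4 μM beside a control. Morphology (shrinkage, deformation, number of viable cells) was examined and photographed by phase contrast microscopy.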

[3] = system: MDA-MB-231; experiment: Induction of apoptosis in human MDA-MB-231 cells assessed as early apoptotic cells at 2 uM after 24 hrs by Annexin V-FITC/propidium iodide-staining based FACS analysis (reference value: 4.1 %); type: functional
[4] = system: MDA-MB-231; experiment: Induction of apoptosis in human MDA-MB-231 cells assessed as loss of mitochondrial membrane potential after 24 hrs by rhodamine-123 -based spectrofluorometric analysis; type: functional, cell-based
Method in brief: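 MDA-MB-231 seeded at 5×10^5 cells/mL and allowed to adhere overnight, then treated at 1, 2 or 4 µM for 24 h. Cells collected by trypsin, washed, and stained with rhodamine-123 (10 µg/mL) in PBS for 30 min at room temperature. Cells washed twice and fluorescence read at excitation 480 nm, emission 530 nm. Mean ± SD of three independent experiments in triplicate.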

[5] = system: MDA-MB-231; experiment: Induction of apoptosis in human MDA-MB-231 cells assessed as late apoptotic cells after 24 hrs by Annexin V-FITC/propidium iodide-staining based FACS analysis; type: functional, cell-based
[6] = Cell cycle arrest in human MDA-MB-231 cells assessed as accumulation at G2/M phase after 24 hrs by propidium iodide staining based FACS analysis; type: functional; settings: in the assay text read “G0/G1” for “G2/M”; method in brief: as §1
[7] = system: MDA-MB-231; experiment: Induction of apoptosis in human MDA-MB-231 cells assessed as early apoptotic cells at 4 uM after 24 hrs by Annexin V-FITC/propidium iodide-staining based FACS analysis (reference value: 4.1 %); type: functional
[8] = system: MDA-MB-231; experiment: Antimigratory activity against human MDA-MB-231 cells assessed inhibition of cell migration towards wound area at 2 to 4 uM up to 24 hrs by phase contrast microscopic analysis; type: functional, cell-based
Method in brief: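 MDA-MB-231 seeded at 5×10^5 cells/well and grown 24 h to a confluent monolayer. Monolayer scratched with a 200 µL pipette tip and washed twice with PBS to remove non-adherent cells. Medium with compound at 1, 2 or 4 µM added. Wound closure photographed by phase contrast microscopy at 0 and 24 h after treatment.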

[9] = Cytotoxicity against human MDA-MB-231 cells assessed as growth inhibition at 50 uM after 48 hrs by MTT assay relative to control; type: functional; settings: MDA-MB-231, 48 h, read-out: GI
Method in brief: (§2)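 Cells grown in DMEM or MEM with 10% FBS at 37 °C, 5% CO2. Seeded at 1×10^4 cells/well, incubated 48 h, then exposed to compound for 48 h with vehicle control. MTT (5 mg/mL stock) added for 4 h; formazan dissolved in DMSO, absorbance read at 570 nm. Preliminary screen at 50 µM. Compounds giving >50% inhibition were tested for dose-response curves; IC50 derived by linear regression of % inhibition versus concentration. Mean of three independent experiments in triplicate.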

[10] = Selectivity ratio of IC50 for human MCF10A cells to IC50 for […] cells; type: ADME, cell-based, MCF-10A; settings: MCF10A cells versus 4TI cells, read-out: Ratio IC50
[11] = system: MDA-MB-231; experiment: Induction of apoptosis in human MDA-MB-231 cells assessed as late apoptotic cells at 1 uM after 24 hrs by Annexin V-FITC/propidium iodide-staining based FACS analysis (reference value: 3.6 %); type: functional
[12] = system: MDA-MB-231; experiment: Induction of apoptosis in human MDA-MB-231 cells assessed as viable cells at 4 uM after 24 hrs by Annexin V-FITC/propidium iodide-staining based FACS analysis (reference value: 89.5 %); type: functional; settings: MDA-MB-231, 24 h, read-out: Activity
[13] = Cytotoxicity against human PC3 cells assessed as reduction in cell viability after 48 hrs by MTT assay; type: functional, cell-based; settings: PC-3, 48 h; method in brief: as §2
[14] = Cell cycle arrest in human MDA-MB-231 cells assessed as accumulation at G2/M phase at 1 uM after 24 hrs by propidium iodide staining based FACS analysis (reference value: 26 %); type: functional; method in brief: as §1
[15] = system: MDA-MB-231; experiment: Induction of apoptosis in human MDA-MB-231 cells assessed as late apoptotic cells at 4 uM after 24 hrs by Annexin V-FITC/propidium iodide-staining based FACS analysis (reference value: 3.6 %); type: functional
[16] = Cell cycle arrest in human MDA-MB-231 cells assessed as accumulation at S phase at 4 uM after 24 hrs by propidium iodide staining based FACS analysis (reference value: 24.6 %); type: functional; method in brief: as §1
[17] = Cell cycle arrest in human MDA-MB-231 cells assessed as accumulation at G2/M phase at 4 uM after 24 hrs by propidium iodide staining based FACS analysis (reference value: 26 %); type: functional; method in brief: as §1
[18] = system: MDA-MB-231; experiment: Induction of apoptosis in human MDA-MB-231 cells assessed as cell membrane blebbing at 1 uM after 24 hrs by AO/EB-dual staining based fluorescent microscopic analysis; type: functional
Method in brief: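 MDA-MB-231 plated at 1×10^6 cells/mL and treated at 1, 2 or 4 µM, with a DMSO control. Incubation time is given as 48 h in the methods and 24 h in the figure legend. AO and EB added at 10 µg/mL each. Cells viewed within 10 min by fluorescence microscopy (excitation 488 nm, emission 550 nm) at 200×.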

[19] = Cytotoxicity against human BT549 cells assessed as growth inhibition at 50 uM after 48 hrs by MTT assay relative to control; type: functional; settings: BT-549, 48 h, read-out: GI; method in brief: as §2
[20] = Cell cycle arrest in human MDA-MB-231 cells assessed as accumulation at S phase at 2 uM after 24 hrs by propidium iodide staining based FACS analysis (reference value: 24.6 %); type: functional; method in brief: as §1
[21] = system: MDA-MB-231; experiment: Induction of apoptosis in human MDA-MB-231 cells assessed as formation of condensed nuclei at 1 to 4 uM after 24 hrs by DAPI dye-based fluorescent microscopic analysis; type: functional, cell-based
Method in brief: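 MDA-MB-231 grown at 1×10^6 cells/well in 6-well plates and treated at 1.0, 2.0 or 4.0 µM for 24 h, with untreated controls. Cells washed twice with PBS, fixed in 4% paraformaldehyde and stained with 10 µg/mL DAPI. Nuclei examined by fluorescence microscopy (excitation 359 nm, emission 461 nm) at 200×.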

[22] = Cytotoxicity against HGC cells assessed as growth inhibition at 50 uM after 48 hrs by MTT assay relative to control; type: functional; settings: Homo sapiens, read-out: GI; method in brief: as §2

## CC(C)n1c(/C=C2/C(=O)Nc3ccc(Br)cc32)nc2ccccc21
[1]
  Activity: 18.9%
[2]
  Activity: Active
[3]
  Activity: 18.7%
[4]
  Activity: Dose-dependent effect
[5]
  Activity: Dose-dependent effect
[6]
  Activity: Dose-dependent effect
[7]
  Activity: 23.4%
[8]
  inhibition: Active
[9]
  inhibition of growth at 50 µM: > 50%
[10]
  selectivity ratio: 9.5
[11]
  Activity: 4.7%
[12]
  viability at 4 µM: 65.3%
[13]
  IC50: 10.7 µM
[14]
  Activity: 21.8%
[15]
  Activity: 7.1%
[16]
  Activity: 11.3%
[17]
  Activity: 14.8%
[18]
  Activity: Active
[19]
  inhibition of growth at 50 µM: > 50%
[20]
  Activity: 17.7%
[21]
  Activity: Active
[22]
  inhibition of growth at 50 µM: > 50%
